Data: ChEMBL document CHEMBL1147862, “Studies on synthesis and pharmacological activities of 3,6-disubstituted-1,2,4-triazolo[3,4-b]-1,3,4-thiadiazoles and their dihydro analogues” (2007)

Tests used:
Type in all cases: functional
Staphylococcus aureus [1] = test: Antibacterial activity against Staphylococcus aureus at 10 ug/ml by agar plate diffusion technique; conditions: read-out: IZ
Aspergillus niger [2] = test: Antifungal activity against Aspergillus niger at 30 ug/ml by paper disc method; conditions: read-out: IZ
Mus musculus [3] = test: Analgesic activity in Swiss mouse assessed as increase in reaction time at 20 mg/kg, po after 90 mins by Eddy's hot plate technique
Method in brief: (§1)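 Swiss mice of either sex, 25–35 g, placed one at a time on a hot plate held at 55 °C. End point is paw licking or jumping, whichever comes first, with a 15 s cut-off to avoid paw injury. Reaction time is recorded and reported as percent increase in reaction time.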

Pseudomonas aeruginosa [4] = test: Antibacterial activity against Pseudomonas aeruginosa at 30 ug/ml by agar plate diffusion technique; conditions: read-out: IZ
Bacillus subtilis [5] = test: Antibacterial activity against Bacillus subtilis at 20 ug/ml by agar plate diffusion technique; conditions: read-out: IZ
Staphylococcus aureus [6] = test: Antibacterial activity against Staphylococcus aureus at 30 ug/ml by agar plate diffusion technique; conditions: read-out: IZ
Candida albicans [7] = test: Antifungal activity against Candida albicans at 10 ug/ml by paper disc method; conditions: read-out: IZ
Aspergillus niger [8] = test: Antifungal activity against Aspergillus niger at 20 ug/ml by paper disc method; conditions: read-out: IZ
Mus musculus [9] = test: Analgesic activity in Swiss mouse assessed as increase in reaction time at 20 mg/kg, po after 60 mins by Eddy's hot plate technique; method in brief: as §1
Staphylococcus aureus [10] = test: Antibacterial activity against Staphylococcus aureus at 20 ug/ml by agar plate diffusion technique; conditions: read-out: IZ
Rattus norvegicus [11] = test: Antiinflammatory activity in Wistar Albino rat assessed as inhibition of carrageenan-induced paw oedema at 20 mg/kg after 4 hrs relative to control
Method in brief: (§2)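 Wistar albino rats, 150–200 g, six per group, dosed orally with a 20 mg/kg suspension; control gets 0.1 ml 1% gum acacia. After 30 min, 0.1 ml 1% carrageenan in saline is injected subplantar into the right hind paw. Paw volume is read by plethysmograph at 0–4 h. Inhibition = 100(1 − Vtest/Vcontrol) on mean volume increase.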

Escherichia coli [12] = test: Antibacterial activity against Escherichia coli at 20 ug/ml by agar plate diffusion technique; conditions: read-out: IZ
Bacillus subtilis [13] = test: Antibacterial activity against Bacillus subtilis at 30 ug/ml by agar plate diffusion technique; conditions: read-out: IZ
Escherichia coli [14] = test: Antibacterial activity against Escherichia coli at 30 ug/ml by agar plate diffusion technique; conditions: read-out: IZ
Candida albicans [15] = test: Antifungal activity against Candida albicans at 20 ug/ml by paper disc method; conditions: read-out: IZ
Aspergillus niger [16] = test: Antifungal activity against Aspergillus niger at 10 ug/ml by paper disc method; conditions: read-out: IZ
Bacillus subtilis [17] = test: Antibacterial activity against Bacillus subtilis at 10 ug/ml by agar plate diffusion technique; conditions: read-out: IZ
Candida albicans [18] = test: Antifungal activity against Candida albicans at 30 ug/ml by paper disc method; conditions: read-out: IZ
Rattus norvegicus [19] = test: Antiinflammatory activity in Wistar Albino rat assessed as inhibition of carrageenan-induced paw oedema at 20 mg/kg after 2 hrs relative to control; method in brief: as §2
Mus musculus [20] = test: Analgesic activity in Swiss mouse assessed as increase in reaction time at 20 mg/kg, po after 30 mins by Eddy's hot plate technique; method in brief: as §1
Rattus norvegicus [21] = test: Antiinflammatory activity in Wistar Albino rat assessed as inhibition of carrageenan-induced paw oedema at 20 mg/kg after 3 hrs relative to control; method in brief: as §2
Pseudomonas aeruginosa [22] = test: Antibacterial activity against Pseudomonas aeruginosa at 20 ug/ml by agar plate diffusion technique; conditions: read-out: IZ
Escherichia coli [23] = test: Antibacterial activity against Escherichia coli at 10 ug/ml by agar plate diffusion technique; conditions: read-out: IZ
Pseudomonas aeruginosa [24] = test: Antibacterial activity against Pseudomonas aeruginosa at 10 ug/ml by agar plate diffusion technique; conditions: read-out: IZ
Rattus norvegicus [25] = test: Antiinflammatory activity in Wistar Albino rat assessed as inhibition of carrageenan-induced paw oedema at 20 mg/kg after 1 hr relative to control; method in brief: as §2

SMILES | zone of inhibition at 10 µg/mL (Staphylococcus aureus [1]) | zone of inhibition at 30 µg/mL (Aspergillus niger [2]) | Activity (Mus musculus [3]) | zone of inhibition at 30 µg/mL (Pseudomonas aeruginosa [4]) | zone of inhibition at 20 µg/mL (Bacillus subtilis [5]) | zone of inhibition at 30 µg/mL (Staphylococcus aureus [6]) | zone of inhibition at 10 µg/mL (Candida albicans [7]) | zone of inhibition at 20 µg/mL (Aspergillus niger [8]) | Activity (Mus musculus [9]) | zone of inhibition at 20 µg/mL (Staphylococcus aureus [10]) | zone of inhibition at 20 µg/mL (Escherichia coli [12]) | zone of inhibition at 30 µg/mL (Bacillus subtilis [13]) | zone of inhibition at 30 µg/mL (Escherichia coli [14]) | zone of inhibition at 20 µg/mL (Candida albicans [15]) | zone of inhibition at 10 µg/mL (Aspergillus niger [16]) | zone of inhibition at 10 µg/mL (Bacillus subtilis [17]) | zone of inhibition at 30 µg/mL (Candida albicans [18]) | zone of inhibition at 20 µg/mL (Pseudomonas aeruginosa [22]) | zone of inhibition at 10 µg/mL (Escherichia coli [23]) | zone of inhibition at 10 µg/mL (Pseudomonas aeruginosa [24]) | other results
COc1ccc(Cc2nnc3n2NC(c2ccco2)S3)cc1OC (centres undefined) | 3.7 mm | 12.3 mm | 25.11% | 12.7 mm | 6.65 mm | 11.8 mm | 5.48 mm | 6.96 mm | 17.26% | 7.31 mm | 7.49 mm | 12.2 mm | 14.2 mm | 10.4 mm | 4.8 mm | 3.8 mm | 14.7 mm | 7.11 mm | 4.29 mm | 3.73 mm | inhibition in vivo at 20 mg/kg (Rattus norvegicus [11]): 24.6%; inhibition in vivo at 20 mg/kg (Rattus norvegicus [19]): 17.5%; Activity (Mus musculus [20]): 5.36%; inhibition in vivo at 20 mg/kg (Rattus norvegicus [21]): 21.1%; inhibition in vivo at 20 mg/kg (Rattus norvegicus [25]): 12%
COc1ccc(Cc2nnc3sc(-c4ccnc5ccccc45)nn23)cc1OC | 6.96 mm | 18 mm | 21.96% | 18.2 mm | 13.3 mm | 18.3 mm | 6.14 mm | 13 mm | 16.8% | 12.6 mm | 14.4 mm | 18.7 mm | 18.6 mm | 13.7 mm | 6.32 mm | 7.4 mm | 17.8 mm | 14.1 mm | 7.85 mm | 7.7 mm | inhibition in vivo at 20 mg/kg (Rattus norvegicus [11]): 24.8%; inhibition in vivo at 20 mg/kg (Rattus norvegicus [19]): 17.1%; Activity (Mus musculus [20]): 7.55%; inhibition in vivo at 20 mg/kg (Rattus norvegicus [21]): 19.1%; inhibition in vivo at 20 mg/kg (Rattus norvegicus [25]): 14.6%
CCCCC1C(=O)N(c2ccccc2)N(c2ccccc2)C1=O [PHENYLBUTAZONE] | – | – | – | – | – | – | – | – | – | – | – | – | – | – | – | – | – | – | – | – | inhibition in vivo at 20 mg/kg (Rattus norvegicus [11]): 45.4%; inhibition in vivo at 20 mg/kg (Rattus norvegicus [19]): 33.6%; inhibition in vivo at 20 mg/kg (Rattus norvegicus [21]): 40.8%; inhibition in vivo at 20 mg/kg (Rattus norvegicus [25]): 21.2%
COc1ccc(Cl)c(-c2nnc3n2NC(c2cccn2C)S3)c1 (centres undefined) | 3.82 mm | 12.9 mm | 19.67% | 11.9 mm | 6.82 mm | 11 mm | 4.3 mm | 7.65 mm | 6.2% | 6.1 mm | 6.9 mm | 9.33 mm | 10.1 mm | 7.4 mm | 4.71 mm | 3.6 mm | 12.6 mm | 7.1 mm | 3.82 mm | 3.9 mm | inhibition in vivo at 20 mg/kg (Rattus norvegicus [11]): 20.7%; inhibition in vivo at 20 mg/kg (Rattus norvegicus [19]): 16.8%; Activity (Mus musculus [20]): 4.38%; inhibition in vivo at 20 mg/kg (Rattus norvegicus [21]): 18.5%; inhibition in vivo at 20 mg/kg (Rattus norvegicus [25]): 14.1%
Cc1occc1-c1nnc2sc(-c3ccnc4ccccc34)nn12 | 8.16 mm | 19.6 mm | 19.24% | 19.1 mm | 14.1 mm | 19.1 mm | 5.78 mm | 12 mm | 10.24% | 14.1 mm | 15.3 mm | 19.8 mm | 19.4 mm | 11 mm | 6.14 mm | 8.14 mm | 19.2 mm | 14.2 mm | 8.74 mm | 8.17 mm | inhibition in vivo at 20 mg/kg (Rattus norvegicus [11]): 23.4%; inhibition in vivo at 20 mg/kg (Rattus norvegicus [19]): 17.1%; Activity (Mus musculus [20]): 5.62%; inhibition in vivo at 20 mg/kg (Rattus norvegicus [21]): 20.3%; inhibition in vivo at 20 mg/kg (Rattus norvegicus [25]): 12.5%
COc1ccc(Cc2nnc3sc(-c4cc(-c5ccccc5)nc5ccccc45)nn23)cc1OC | 5.12 mm | 16.7 mm | 25.11% | 16 mm | 10.2 mm | 16.7 mm | 5.82 mm | 11.5 mm | 17.26% | 10.3 mm | 11.3 mm | 15.9 mm | 16.9 mm | 11.4 mm | 6.14 mm | 5.76 mm | 17.9 mm | 10.8 mm | 6.08 mm | 5.92 mm | inhibition in vivo at 20 mg/kg (Rattus norvegicus [11]): 22.2%; inhibition in vivo at 20 mg/kg (Rattus norvegicus [19]): 18.7%; Activity (Mus musculus [20]): 5.36%; inhibition in vivo at 20 mg/kg (Rattus norvegicus [21]): 20.2%; inhibition in vivo at 20 mg/kg (Rattus norvegicus [25]): 12.3%
CN[C@H](CC(C)C)C(=O)N[C@H]1C(=O)N[C@@H](CC(N)=O)C(=O)N[C@H]2C(=O)N[C@H]3C(=O)N[C@H](C(=O)N[C@H](C(=O)O)c4cc(O)cc(O)c4-c4cc3ccc4O)[C@H](O)c3ccc(c(Cl)c3)Oc3cc2cc(c3O[C@@H]2O[C@H](CO)[C@@H](O)[C@H](O)[C@H]2O[C@H]2C[C@](C)(N)[C@H](O)[C@H](C)O2)Oc2ccc(cc2Cl)[C@H]1O [VANCOMYCIN] | – | – | – | – | – | – | – | – | – | – | – | 23 mm | – | – | – | – | – | – | – | – | –
COc1ccc(Cl)c(-c2nnc(S)n2N)c1 | 5.16 mm | 11 mm | – | 9.1 mm | 7.05 mm | 9.06 mm | 2.33 mm | 5.02 mm | – | 7.28 mm | 7.16 mm | 10.1 mm | 9.17 mm | 5.18 mm | 2.59 mm | 4.25 mm | 9.79 mm | 7.26 mm | 5.08 mm | 5.23 mm | –
Cc1occc1-c1nnc(S)n1N | 5.46 mm | 13.5 mm | – | 12.8 mm | 8.94 mm | 11.3 mm | 3 mm | 6.94 mm | – | 8.16 mm | 9.16 mm | 11.2 mm | 12.8 mm | 6.82 mm | 3.27 mm | 5.8 mm | 12.4 mm | 9.16 mm | 6.74 mm | 6.12 mm | –
COc1ccc(Cc2nnc(S)n2N)cc1OC | 4.72 mm | 10.7 mm | – | 8.24 mm | 7.26 mm | 9.52 mm | 2.76 mm | 4.92 mm | – | 7.14 mm | 7.58 mm | 9.83 mm | 10.1 mm | 5.14 mm | 2.67 mm | 5.06 mm | 11 mm | 6.76 mm | 4.86 mm | 5.06 mm | –
O=C([O-])Cc1ccccc1Nc1c(Cl)cccc1Cl.[Na+] [DICLOFENAC SODIUM] | – | – | 43.25% | – | – | – | – | – | 38.15% | – | – | – | – | – | – | – | – | – | – | – | Activity (Mus musculus [20]): 32.23%
COC1=CC(=O)C[C@@H](C)[C@]12Oc1c(Cl)c(OC)cc(OC)c1C2=O [GRISEOFULVIN] | – | 23.1 mm | – | – | – | – | – | – | – | – | – | – | – | – | – | – | 24.7 mm | – | – | – | –
NCC[C@H](O)C(=O)N[C@@H]1C[C@H](N)[C@@H](O[C@H]2O[C@H](CN)[C@@H](O)[C@H](O)[C@H]2O)[C@H](O)[C@H]1O[C@H]1O[C@H](CO)[C@@H](O)[C@H](N)[C@H]1O [AMIKACIN] | – | – | – | 23 mm | – | – | – | – | – | – | – | – | – | – | – | – | – | – | – | – | –
O=C(N[C@H](CO)[C@H](O)c1ccc([N+](=O)[O-])cc1)C(Cl)Cl [CHLORAMPHENICOL] | – | – | – | 25.4 mm | – | 26.1 mm | – | – | – | – | – | 24.6 mm | 23.7 mm | – | – | – | – | – | – | – | –
